The target of the assay is Voltage-dependent T-type calcium channel subunit alpha-1I (Homo sapiens) (UniProt Q9P0X4). In words: inhibitors of CACNA1I calcium current – automated patch clamp, HEK293 cells, selectivity assay for Cav3.2 inhibitor project, dose response (AID 504425). As to conditions: HEK293 Cav3.3, automated patch clamp current; for current change, negative = inhibition: at 30 µM (top of the series). The gist of the method:
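Material: Cav3.3-expressing stable HEK293 cell line; Probe or stimulus: voltage step, -100 mV to -30 mV, 1 s; Times: 3 min compound exposure between pre- and post-compound recordings; Detection: automated perforated patch clamp current recording.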
For orientation: The patch-clamp technique gives a direct electrical read-out from membranes.

Activity calls are given as the source filed them.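 How the source made its calls: active means compound that lowers Cav3.3 T-type calcium current at some tested dose and yields a usable dose response curve; inactive means the rest.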

Sequence of Voltage-dependent T-type calcium channel subunit alpha-1I (Homo sapiens) (Q9P0X4 whole entry, looked up): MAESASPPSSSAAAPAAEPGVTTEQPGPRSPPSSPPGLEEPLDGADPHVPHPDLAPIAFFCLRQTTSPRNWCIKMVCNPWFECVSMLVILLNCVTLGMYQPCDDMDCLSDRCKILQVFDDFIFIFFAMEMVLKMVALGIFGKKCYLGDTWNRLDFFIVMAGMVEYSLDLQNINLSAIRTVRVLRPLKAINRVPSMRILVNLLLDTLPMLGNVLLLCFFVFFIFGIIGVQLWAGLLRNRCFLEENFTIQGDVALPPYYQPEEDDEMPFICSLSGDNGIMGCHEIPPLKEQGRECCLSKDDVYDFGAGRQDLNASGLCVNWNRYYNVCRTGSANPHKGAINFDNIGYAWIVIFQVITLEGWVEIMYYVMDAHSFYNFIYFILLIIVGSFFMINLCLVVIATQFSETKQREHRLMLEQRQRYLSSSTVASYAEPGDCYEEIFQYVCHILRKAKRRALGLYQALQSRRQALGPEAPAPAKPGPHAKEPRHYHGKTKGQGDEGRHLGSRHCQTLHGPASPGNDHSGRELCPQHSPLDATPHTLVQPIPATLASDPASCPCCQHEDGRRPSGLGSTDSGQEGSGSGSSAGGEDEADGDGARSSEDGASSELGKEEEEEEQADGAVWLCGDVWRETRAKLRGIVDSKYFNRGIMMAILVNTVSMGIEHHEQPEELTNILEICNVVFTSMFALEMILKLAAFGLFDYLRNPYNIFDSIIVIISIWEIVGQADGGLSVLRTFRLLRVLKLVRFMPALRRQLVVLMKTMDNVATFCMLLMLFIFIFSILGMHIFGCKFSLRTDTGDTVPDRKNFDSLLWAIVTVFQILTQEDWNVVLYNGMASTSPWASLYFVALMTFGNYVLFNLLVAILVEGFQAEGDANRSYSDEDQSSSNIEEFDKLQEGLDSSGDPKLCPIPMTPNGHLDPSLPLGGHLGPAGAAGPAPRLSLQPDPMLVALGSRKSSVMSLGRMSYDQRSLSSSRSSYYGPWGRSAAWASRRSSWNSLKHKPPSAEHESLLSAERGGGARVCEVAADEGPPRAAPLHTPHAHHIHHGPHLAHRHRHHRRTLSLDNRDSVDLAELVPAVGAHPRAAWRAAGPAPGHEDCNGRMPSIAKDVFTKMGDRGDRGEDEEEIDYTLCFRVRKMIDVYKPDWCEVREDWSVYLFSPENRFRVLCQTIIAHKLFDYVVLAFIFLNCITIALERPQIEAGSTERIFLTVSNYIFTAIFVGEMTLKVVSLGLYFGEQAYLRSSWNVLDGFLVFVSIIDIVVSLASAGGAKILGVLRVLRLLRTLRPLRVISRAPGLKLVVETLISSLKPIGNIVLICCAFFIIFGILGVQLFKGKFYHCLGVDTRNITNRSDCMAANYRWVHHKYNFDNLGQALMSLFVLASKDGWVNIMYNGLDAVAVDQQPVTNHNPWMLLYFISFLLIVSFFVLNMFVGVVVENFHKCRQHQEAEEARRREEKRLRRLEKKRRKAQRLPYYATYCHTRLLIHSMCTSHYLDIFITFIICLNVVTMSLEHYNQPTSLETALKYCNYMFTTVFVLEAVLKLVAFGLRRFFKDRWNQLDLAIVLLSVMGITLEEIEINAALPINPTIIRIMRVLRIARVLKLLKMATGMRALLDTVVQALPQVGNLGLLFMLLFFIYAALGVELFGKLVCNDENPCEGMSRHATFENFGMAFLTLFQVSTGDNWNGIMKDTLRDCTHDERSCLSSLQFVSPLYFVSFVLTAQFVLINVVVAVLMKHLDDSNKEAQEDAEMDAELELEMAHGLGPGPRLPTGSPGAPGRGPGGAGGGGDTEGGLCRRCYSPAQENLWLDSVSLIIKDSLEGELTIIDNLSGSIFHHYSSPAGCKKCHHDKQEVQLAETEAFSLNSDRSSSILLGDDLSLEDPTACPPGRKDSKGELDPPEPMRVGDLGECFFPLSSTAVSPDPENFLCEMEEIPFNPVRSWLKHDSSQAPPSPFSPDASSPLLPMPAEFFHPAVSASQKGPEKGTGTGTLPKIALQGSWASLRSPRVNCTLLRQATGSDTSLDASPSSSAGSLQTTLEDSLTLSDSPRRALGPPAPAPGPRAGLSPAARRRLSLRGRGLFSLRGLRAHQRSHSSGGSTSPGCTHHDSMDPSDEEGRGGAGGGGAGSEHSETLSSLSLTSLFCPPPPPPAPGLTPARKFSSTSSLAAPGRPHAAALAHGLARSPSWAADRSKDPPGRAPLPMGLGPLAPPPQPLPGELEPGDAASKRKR

Turning to `CC(C)(C)CCN1C[C@@H]2C(CNC(=O)c3cc(Cl)cc(Cl)c3)[C@@H]2C1` (some centres undefined), the IC50 (in general, the concentration that gives 50% inhibition) was 0.275 µM. Regarding `O=C(COc1ccc(F)cc1Cl)Nc1nnc(-c2ccc(F)c(F)c2)o1`, the IC50 was 11 µM. Consider `Cc1ccc(-c2nnc(NC(=O)COc3ccc(F)cc3Cl)o2)cc1C`, for which the “current change, negative = inhibition” value was “inactive”. The same measure, in the same setting: the result for `CC(C)(C)Cc1nnc(NC(=O)COc2ccc(Cl)cc2Cl)o1` reads “inactive”.

For the origin of these results see PubChem BioAssay AID504425 (Johns Hopkins Ion Channel Center, 2011).
